Columns and labels:
[1] = organism: Rattus norvegicus; assay: Dose required to produce increase in 50 % in urine production vs control groups; type: functional; conditions: Rattus norvegicus, Urine
In short: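 Male Sprague-Dawley rats (HC/CFY, 175-200 g), fasted and water-deprived 18 h before and during the test. Compound dosed by gavage in 1% carboxymethyl cellulose/0.1% Tween 80, then water load 2.5 mL/100 g bw po. Urine collected 6 h in metabolic cages; Na+ by flame photometry. Effective doses vs vehicle controls derived by linear regression of dose-response data.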

[2] = test system: Rattus norvegicus; assay: Volume of urine 4 hr after the compound was administered 100 mg/kg po in rat; type: ADME, organism-based; set-up: dose 100 mg/kg, route oral; conditions: in vivo
In short: (§1)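 Onset/duration protocol: male Sprague-Dawley rats (HC/CFY, 175-200 g), food and water withdrawn for 18 h before and during the test. Single gavage dose in 1% carboxymethyl cellulose/0.1% Tween 80 (0.5 mL/100 g bw), then distilled water load (2.5 mL/100 g bw po). Two rats per metabolic cage, six pairs per group. Urine collected at 0-1, 1-2, 2-3, 3-4 and 4-6 h; Na+ by flame photometry. Vehicle controls; nonpaired Student t-test.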

[3] = test system: Rattus norvegicus; assay: Mean urinary output in rats when compound administered at 20 mg/kg po and vehicle dosed at 74.26 umol/kg; type: ADME, organism-based, Urine; set-up: dose 20 mg/kg, route oral; conditions: in vivo
In short: (§2)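 Water-loaded male Sprague-Dawley rats (HC/CFY, 175-200 g) fasted and without water for 18 h. Oral gavage of 2.5-160 mg/kg in 1% CMC with 0.1% Tween 80, then distilled water 2.5 mL/100 g po. Urine collected 6 h in metabolic cages, mean output in mL/6 h/kg bw. Unpaired Student t-test against vehicle; dose-response by linear regression.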

[4] = test system: Rattus norvegicus; assay: Volume of urine 1 hr after the compound was administered 100 mg/kg po in rat; type: ADME, organism-based; set-up: dose 100 mg/kg, route oral; conditions: in vivo; in short: as §1
[5] = test system: Rattus norvegicus; assay: Mean sodium excretion in rats when compound administered at 80 mg/kg po and vehicle dosed at 297.03 umol/kg; type: ADME, organism-based; set-up: dose 80 mg/kg, route oral; conditions: in vivo
In short: (§3)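 Male Sprague-Dawley rats (HC/CFY, 175-200 g) fasted and water-deprived 18 h before and during the test. Dosed by gavage at 2.5-160 mg/kg in 1% carboxymethyl cellulose/0.1% Tween 80, 0.5 mL/100 g bw. Immediately hydrated with water (2.5 mL/100 g bw, po). Urine collected 6 h in metabolic cages; Na+ and K+ by flame photometry; mean mequiv/6 h/kg bw; nonpaired Student t-test.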

[6] = test system: Rattus norvegicus; assay: Mean urinary output in rats when compound administered at 2.5 mg/kg po and vehicle dosed at 9.28 umol/kg; type: ADME, organism-based, Urine; set-up: dose 2.5 mg/kg, route oral; conditions: in vivo; in short: as §2
[7] = test system: Rattus norvegicus; assay: Volume of urine 6 hr after the compound was administered 100 mg/kg po in rat; type: ADME, organism-based; set-up: dose 100 mg/kg, route oral; conditions: in vivo; in short: as §1
[8] = test system: Rattus norvegicus; assay: Mean urinary output in rats when compound administered at 10 mg/kg po and vehicle dosed at 37.13 umol/kg; type: ADME, organism-based, Urine; set-up: dose 10 mg/kg, route oral; conditions: in vivo; in short: as §2
[9] = test system: Rattus norvegicus; assay: Volume of urine 3h after the compound was administered 100 mg/kg po in rat; type: ADME, organism-based; set-up: dose 100 mg/kg, route oral; conditions: in vivo; in short: as §1
[10] = test system: Rattus norvegicus; assay: Mean urinary output in rats when compound administered at 5 mg/kg po and vehicle dosed at 18.56 umol/kg; type: ADME, organism-based, Urine; set-up: dose 5 mg/kg, route oral; conditions: in vivo; in short: as §2
[11] = test system: Rattus norvegicus; assay: Mean sodium excretion in rats when compound administered at 160 mg/kg po and vehicle dosed at 594.07 umol/kg; type: ADME, organism-based; set-up: dose 160 mg/kg, route oral; conditions: in vivo; in short: as §3
[12] = test system: Rattus norvegicus; assay: Post dosing time interval of maximum activity; type: functional
In short: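 Interval of peak activity taken from timed urine collections (0-1, 1-2, 2-3, 3-4, 4-6 h) after a single oral dose in water-loaded fasted rats, […]. Urine volume and Na+ excretion followed over time.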

[13] = test system: Rattus norvegicus; assay: Mean sodium excretion in rats when compound administered at 40 mg/kg po and vehicle dosed at 148.52 umol/kg; type: ADME, organism-based; set-up: dose 40 mg/kg, route oral; conditions: in vivo; in short: as §3
[14] = test system: Rattus norvegicus; assay: Urinary sodium 3h after the compound was administered 100 mg/kg po in rat; type: ADME, organism-based, Urine; set-up: dose 100 mg/kg, route oral; conditions: in vivo
In short: (§4)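 Onset and duration study in fasted, water-loaded male Sprague-Dawley rats housed two per metabolic cage, six pairs per group. Single oral dose given, then water 2.5 mL/100 g po. Urine volume and sodium (flame photometry) measured over 0-1, 1-2, 2-3, 3-4 and 4-6 h intervals. Mean values compared with vehicle by Student t-test.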

[15] = test system: Rattus norvegicus; assay: Mean potassium excretion in rats when compound administered at 40 mg/kg po and vehicle dosed at 148.52 umol/kg; type: ADME, organism-based; set-up: dose 40 mg/kg, route oral; conditions: in vivo
In short: (§5)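 Male Sprague-Dawley rats (HC/CFY, 175-200 g), no food or water for 18 h before and during the test. Single gavage dose (2.5-160 mg/kg; vehicle 1% carboxymethyl cellulose/0.1% Tween 80, 0.5 mL/100 g bw), then distilled water 2.5 mL/100 g bw po. Individual metabolic cages, 6 h urine. K+ by flame photometry, Cl- colorimetric, as mequiv/6 h/kg bw; unpaired Student t-test vs control.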

[16] = test system: Rattus norvegicus; assay: Volume of urine 2 hr after the compound was administered 100 mg/kg po in rat; type: ADME, organism-based; set-up: dose 100 mg/kg, route oral; conditions: in vivo; in short: as §1
[17] = test system: Rattus norvegicus; assay: Mean sodium excretion in rats when compound administered at 5 mg/kg po and vehicle dosed at 18.56 umol/kg; type: ADME, organism-based; set-up: dose 5 mg/kg, route oral; conditions: in vivo; in short: as §3
[18] = test system: Rattus norvegicus; assay: Urinary sodium 4 hr after the compound was administered 100 mg/kg po in rat; type: ADME, organism-based, Urine; set-up: dose 100 mg/kg, route oral; conditions: in vivo; in short: as §4
[19] = test system: Rattus norvegicus; assay: Mean Chlorine excretion in rats when compound administered at 2.5 mg/kg po and vehicle dosed at 9.28 umol/kg; type: ADME, organism-based; set-up: dose 2.5 mg/kg, route oral; conditions: in vivo; in short: as §5
[20] = test system: Rattus norvegicus; assay: Mean sodium excretion in rats when compound administered at 2.5 mg/kg po and vehicle dosed at 9.28 umol/kg; type: ADME, organism-based; set-up: dose 2.5 mg/kg, route oral; conditions: in vivo; in short: as §3
[21] = organism: Rattus norvegicus; assay: Mean urinary output in rats (Control/Drug treatment value); value 24.2/47.6; type: ADME, organism-based, Urine; conditions: in vivo
In short: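 Water-loaded male Sprague-Dawley rats (HC/CFY, 175-200 g), eight per group, deprived of food and water 18 h. Single oral gavage of 20-25 mg/kg (some 10 mg/kg) in 1% CMC/0.1% Tween 80, then distilled water 2.5 mL/100 g bw po. Cumulative urine over 6 h in metabolic cages; mean mL/6 h/kg bw vs vehicle group.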

[22] = test system: Rattus norvegicus; assay: Mean potassium excretion in rats when compound administered at 0 mg/kg po and vehicle dosed at 0 umol/kg; type: ADME, organism-based; set-up: dose 0 mg/kg, route oral; conditions: in vivo; in short: as §5
[23] = test system: Rattus norvegicus; assay: Mean sodium excretion in rats when compound administered at 10 mg/kg po and vehicle dosed at 37.13 umol/kg; type: ADME, organism-based; set-up: dose 10 mg/kg, route oral; conditions: in vivo; in short: as §3
[24] = test system: Rattus norvegicus; assay: Mean potassium excretion in rats when compound administered at 160 mg/kg po and vehicle dosed at 594.07 umol/kg; type: ADME, organism-based; set-up: dose 160 mg/kg, route oral; conditions: in vivo; in short: as §5
[25] = test system: Rattus norvegicus; assay: Mean Chlorine excretion in rats when compound administered at 80 mg/kg po and vehicle dosed at 297.03 umol/kg; type: ADME, organism-based; set-up: dose 80 mg/kg, route oral; conditions: in vivo; in short: as §5
[26] = test system: Rattus norvegicus; assay: Mean potassium excretion in rats when compound administered at 5 mg/kg po and vehicle dosed at 18.56 umol/kg; type: ADME, organism-based; set-up: dose 5 mg/kg, route oral; conditions: in vivo; in short: as §3
[27] = test system: Rattus norvegicus; assay: Mean urinary output in rats when compound administered at 80 mg/kg po and vehicle dosed at 297.03 umol/kg; type: ADME, organism-based, Urine; set-up: dose 80 mg/kg, route oral; conditions: in vivo; in short: as §2
[28] = Ratio of Na+ to K+ excretion at dose; type: ADME
In short: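 Water-loaded fasted male Sprague-Dawley rats dosed orally in CMC/Tween 80 vehicle and hydrated with water 2.5 mL/100 g. Na+ and K+ in urine pooled over 6 h measured by flame photometry. Na+/K+ excretion ratio computed for each dose; Student t-test against control.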

[29] = test system: Rattus norvegicus; assay: Mean Chlorine excretion in rats when compound administered at 20 mg/kg po and vehicle dosed at 74.26 umol/kg; type: ADME, organism-based; set-up: dose 20 mg/kg, route oral; conditions: in vivo; in short: as §5
[30] = test system: Rattus norvegicus; assay: Mean Chlorine excretion in rats when compound administered at 5 mg/kg po and vehicle dosed at 18.56 umol/kg; type: ADME, organism-based; set-up: dose 5 mg/kg, route oral; conditions: in vivo; in short: as §5
[31] = test system: Rattus norvegicus; assay: Mean Chlorine excretion in rats when compound administered at 0 mg/kg po and vehicle dosed at 0 umol/kg; type: ADME, organism-based; set-up: dose 0 mg/kg, route oral; conditions: in vivo

In the case of `CCc1nc2c(nc1C)C(N)=NS(=O)(=O)N2CC`, the ED50 [1] is reported as 9.17 mg/kg, the Urine volume [2] is reported as 2.71 mL and the V [3] is reported as 42.25 ml 6hr-1 (kg of body weight)-1. The Urine volume [4] was 1.84 mL, the Na [5] was 5.1 m equiv 6hr-1 kg-1 (body weight)-1 and the V [6] was 20.52 ml 6hr-1 (kg of body weight)-1. For the same compound, the Urine volume [7] was 1.99 mL, the V [8] was 32.6 ml 6hr-1 (kg of body weight)-1 and the Urine volume [9] was 5.52 mL. For the same compound, the V [10] was 25.06 ml 6hr-1 (kg of body weight)-1, the Na [11] was 6.14 m equiv 6hr-1 kg-1 (body weight)-1 and the Time [12] was 2 h. The Na [13] was 3.63 m equiv 6hr-1 kg-1 (body weight)-1, the “Urinary Na+” value [14] was 0.56 m equiv and the K [15] was 1.25 m equiv 6hr-1 kg-1 (body weight)-1. For the same compound, the Urine volume [16] was 8.7 mL, the Na [17] was 0.8 m equiv 6hr-1 kg-1 (body weight)-1 and the “Urinary Na+” value [18] was 0.27 m equiv. For the same compound, the Cl- [19] was 1.21 m equiv 6hr-1 kg-1 (body weight)-1, the Na [20] was 0.45 m equiv 6hr-1 kg-1 (body weight)-1 and the V [21] was 2. For the same compound, the K [22] was 0.49 m equiv 6hr-1 kg-1 (body weight)-1, the Na [23] was 1.21 m equiv 6hr-1 kg-1 (body weight)-1 and the K [24] was 2.35 m equiv 6hr-1 kg-1 (body weight)-1. The Cl- [25] was 8.04 m equiv 6hr-1 kg-1 (body weight)-1, the K [26] was 0.52 m equiv 6hr-1 kg-1 (body weight)-1 and the V [27] was 62.99 ml 6hr-1 (kg of body weight)-1. The Ratio [28] was 2.43 [middle of 8 runs], the Cl- [29] was 3.99 m equiv 6hr-1 kg-1 (body weight)-1 and the Cl- [30] was 1.83 m equiv 6hr-1 kg-1 (body weight)-1. The Cl- [31] was 1.02 m equiv 6hr-1 kg-1 (body weight)-1.

Source: ChEMBL document CHEMBL1125330, “N-substituted pyrazino[2,3-c][1,2,6]thiadiazine 2,2-dioxides. A new class of diuretics” (J Med Chem, 1992)
